Test [1] deals with T1, YAP1-TEAD4 (Homo sapiens) (UniProt P46937+Q15561). As to the kind of experiment: Covalent inhibition of GST-tagged TEAD4 (217 to 434 residues) (unknown origin) expressed in Escherichia coli BL21 (DE3) cells/FAM-labelled YAP1 (60 to 99 residues)(unknown origin) protein-protein interaction assessed as protein-compound adduct formation at 100 uM incubated for 24 hrs at 4 degree C followed by mass spectrometry analysis. The procedure, abridged: (§1)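 Intact-protein MS: 2.5 μM protein (TEAD4 217–434 with GST cleaved, TEAD4C367S, TEAD1 209–426, TEAD2 217–447 or TEAD3 210–427) incubated with 100 μM compound in PBS for 24 h at 4 °C. Samples were centrifuged to remove precipitate, desalted on a C3 reverse-phase column with a water/acetonitrile 0.1% formic acid gradient, and masses were read by Q-TOF. Adduct peaks were reported as percent.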

Test [2] is filed under the species Homo sapiens. Put plainly: Covalent inhibition of GST-tagged TEAD4 C367S mutant (unknown origin) expressed in Escherichia coli BL21 (DE3)/FAM-labelled YAP1 (60 to 99 residues)(unknown origin) protein-protein interaction assessed as protein-compound adduct formation at 100 uM incubated for 24 hrs at 4 degree C followed by mass spectrometry analysis. The procedure, abridged: as §1

Test [3] deals with T1, YAP1-TEAD4 (Homo sapiens). As to the kind of experiment: Inhibition of GST-tagged TEAD4 (217 to 434 residues) (unknown origin) expressed in Escherichia coli BL21 (DE3) cells/FAM-labelled YAP1 (60 to 99 residues)(unknown origin) protein-protein interaction assessed as maximum inhibition at 50 uM preincubated for 24 hrs at 4 degree C with TEAD4 followed by fluorescent labelled YAP1 addition by fluorescence polarization assay. The procedure, abridged: (§2)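 FP: 64 nM TEAD4, TEAD4C367S, TEAD2 or TEAD3, or 250 nM TEAD1, was preincubated with compound for 24 h at 4 °C in PBS with 0.01% Triton X-100. FAM-YAP1 60–99 peptide (disulfide-crosslinked) was then added at 16 nM final. Polarization was read at ex 485/em 535 nm. Percent inhibition was taken relative to no-compound and no-protein controls. The single-point primary screen used 50 μM.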
(In general: Fluorescence polarisation rises when a labelled molecule tumbles more slowly, as on binding a larger partner.)

The subject of test [4] is S2. As to the kind of experiment: Inhibition of uPAR (unknown origin) expressed in S2 cells/FAM-labelled alpha-helical peptide AE-147 (unknown origin) protein-protein interaction preincubated for 24 hrs at 4 degree C with uPAR followed by fluorescent labelled AE-147 addition by fluorescence polarization assay. The note with it: Homo sapiens. An outline of the steps:
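Counter-screen FP: 250 nM uPAR lacking the GPI anchor (from S2 cells) was preincubated with compound for 24 h at 4 °C in PBS with 0.01% Triton X-100. AE-147-FAM peptide was then added at 100 nM final and polarization read at ex 485/em 535 nm.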

For test [5], the target named is YAP1-TEAD4 (Homo sapiens, UniProt Q15561). Put plainly: Inhibition of GST-tagged TEAD4 (217 to 434 residues) (unknown origin) expressed in Escherichia coli BL21 (DE3) cells/FAM-labelled YAP1 (60 to 99 residues)(unknown origin) protein-protein interaction preincubated for 24 hrs at 4 degree C with TEAD4 followed by fluorescent labelled YAP1 addition by fluorescence polarization assay. An outline of the steps:
as §2

Test [6] addresses T1, YAP1-TEAD4 (Homo sapiens). As to the kind of experiment: Covalent inhibition of GST-tagged TEAD4 (217 to 434 residues) (unknown origin) expressed in Escherichia coli BL21 (DE3) cells/FAM-labelled YAP1 (60 to 99 residues)(unknown origin) protein-protein interaction assessed as additional protein-compound adduct formation at 100 uM incubated for 24 hrs at 4 degree C followed by mass spectrometry analysis. The procedure, abridged:
as §1

The species named for test [7] is Homo sapiens. As to the kind of experiment: Inhibition of GST-tagged TEAD4 C367S mutant (unknown origin) expressed in Escherichia coli BL21 (DE3) cells/FAM-labelled YAP1 (60 to 99 residues)(unknown origin) protein-protein interaction preincubated for 24 hrs at 4 degree C with TEAD4 C367S mutant followed by fluorescent labelled YAP1 addition by fluorescence polarization assay. The procedure, abridged:
as §2

In test [8] the target is T1, YAP1-TEAD4 (Homo sapiens). As to the kind of experiment: Covalent inhibition of GST-tagged TEAD4 (217 to 434 residues) (unknown origin) expressed in Escherichia coli BL21 (DE3) cells/FAM-labelled YAP1 (60 to 99 residues)(unknown origin) protein-protein interaction assessed as second protein-compound adduct formation at 100 uM incubated for 24 hrs at 4 degree C followed by mass spectrometry analysis. An outline of the steps: as §1

The source made the active and inactive calls. No cut-off for these calls is given here.

YAP1-TEAD4, sequence (P46937 whole entry, the tested form may be a part): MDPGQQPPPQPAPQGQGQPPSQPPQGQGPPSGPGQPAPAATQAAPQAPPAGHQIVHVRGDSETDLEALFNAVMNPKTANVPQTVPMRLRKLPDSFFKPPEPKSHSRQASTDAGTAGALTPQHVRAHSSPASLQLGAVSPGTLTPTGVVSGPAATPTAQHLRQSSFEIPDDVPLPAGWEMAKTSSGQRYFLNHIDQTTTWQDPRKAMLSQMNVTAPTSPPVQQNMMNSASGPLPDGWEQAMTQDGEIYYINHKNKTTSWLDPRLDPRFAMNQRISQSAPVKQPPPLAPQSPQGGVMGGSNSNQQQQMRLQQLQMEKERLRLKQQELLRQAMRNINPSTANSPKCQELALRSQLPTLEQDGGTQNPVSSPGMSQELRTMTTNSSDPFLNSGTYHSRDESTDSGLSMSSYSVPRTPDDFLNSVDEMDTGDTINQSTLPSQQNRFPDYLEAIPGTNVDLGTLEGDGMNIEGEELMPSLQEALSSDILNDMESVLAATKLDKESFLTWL
YAP1-TEAD4, sequence (Q15561 whole entry, the tested form may be a part): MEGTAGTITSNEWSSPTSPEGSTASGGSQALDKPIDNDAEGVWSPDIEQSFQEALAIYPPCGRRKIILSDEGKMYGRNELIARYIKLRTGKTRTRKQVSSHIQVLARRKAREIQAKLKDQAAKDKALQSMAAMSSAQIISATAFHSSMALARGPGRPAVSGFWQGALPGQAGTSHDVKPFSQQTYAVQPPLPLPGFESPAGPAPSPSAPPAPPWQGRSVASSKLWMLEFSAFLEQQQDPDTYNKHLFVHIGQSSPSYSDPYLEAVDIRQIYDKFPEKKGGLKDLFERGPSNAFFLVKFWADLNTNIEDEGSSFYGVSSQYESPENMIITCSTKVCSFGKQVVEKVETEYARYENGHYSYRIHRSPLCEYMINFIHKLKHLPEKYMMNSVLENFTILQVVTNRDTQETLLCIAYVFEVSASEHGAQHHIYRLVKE

For `COc1ccc(N(C(=O)CCl)C(C(=O)NCCc2ccccc2)c2cccs2)cc1Cl` (stereo not given), the percent protein-compound adduct formation in test [1] came out at 51%; in test [6] it was 15%. For the same molecule, the inhibition result in test [2], in test [4] and in test [7] was “inactive” throughout. For the same molecule, the Imax in test [3] is 39%. Besides, in test [5], the midpoint of inhibition, the IC50, lay at 1.1 µM. The percent second protein-compound adduct in test [8] worked out at 12%.
For `COc1ccc(C2=NN(C(=O)CCl)C(c3nc4ccccc4[nH]3)C2)cc1` (stereo not given), the percent protein-compound adduct formation in test [1] worked out at 38%. Further, the inhibition entry in test [2], in test [4] and in test [7] was “inactive” in each case. Also, the Imax in test [3] was determined as 45%. For the same molecule, it took 5.8 µM to reach half-maximal inhibition in test [5] (IC50). For the same molecule, in test [8], the percent second protein-compound adduct came out at 30%.
With `O=C(CCl)N1N=C(c2cccs2)CC1c1cccs1` (stereo not given), the percent protein-compound adduct formation in test [1] was found to be 45%. The inhibition entry in test [2], in test [4] and in test [7] was “inactive” in each case. The Imax in test [3] was determined as 46%. For the same molecule, inhibition in test [5] was half-maximal at 4.7 µM (IC50). The percent second protein-compound adduct in test [8] amounted to 9%.
Regarding `O=C(NCCc1ccccc1)C(c1cccs1)N(C(=O)CCl)c1ccc(Cl)cc1` (stereo not given), the percent protein-compound adduct formation in test [1] is 15%. Further, the inhibition entry in test [2], in test [4] and in test [7] was “inactive” each time. Further, the Imax in test [3] was determined as 40%. In test [5], the IC50 (in general, the concentration needed to halve the response being measured) is 4 µM.
With `COc1ccc(C(C(=O)NCCc2ccccc2)N(Cc2cccs2)C(=O)CCl)cc1` (stereo not given), the percent protein-compound adduct formation in test [1] was found to be 47%. Also, the inhibition entry in test [2], in test [4] and in test [7] was “inactive” in each case. In addition, in test [3], the Imax turned out to be 42%. The molecule also displayed an IC50 in test [5] of 10.5 µM.
Take `O=C(CCl)N1CCN(S(=O)(=O)c2ccc(Cl)cc2[N+](=O)[O-])CC1`: in test [1], the percent protein-compound adduct formation was determined as 54%. Further, the inhibition result in test [4] and in test [7] was “inactive” in each case. Besides, the percent second protein-compound adduct in test [8] was found to be 31%.
With `Cc1ccc(S(=O)(=O)N2CCN(C(=O)CCl)C2)cc1`, in test [1], the percent protein-compound adduct formation was 75%. Further, the Imax in test [3] worked out at 49%. Also, the inhibition entry in test [4] and in test [7] was “inactive” each time. In test [5], this molecule registered an IC50 of 1.9 µM. Also, the percent second protein-compound adduct in test [8] came out at 25%.
In the case of `COc1ccc(C(C(=O)NC2CCCCCC2)N(Cc2ccccc2)C(=O)CCl)cc1` (stereo not given), in test [1], the percent protein-compound adduct formation amounted to 31%. In addition, the inhibition result in test [2], in test [4] and in test [7] was “inactive” throughout. The Imax in test [3] is 49%. In addition, half-maximal inhibition in test [5] (IC50) was put at 7.4 µM.
Regarding `COc1ccc(C(C(=O)NC2CCCCCC2)N(Cc2ccc(C)cc2)C(=O)CCl)cc1` (stereo not given), in test [1], the percent protein-compound adduct formation stood at 25%. The inhibition entry in test [2], in test [4] and in test [7] was “inactive” each time. Besides, the Imax in test [3] was found to be 36%. This molecule had an IC50 in test [5] of 4.4 µM.
Turning to `COc1ccc(C(C(=O)NC2CCCCCC2)N(Cc2cccs2)C(=O)CCl)cc1` (stereo not given), the percent protein-compound adduct formation in test [1] was determined as 32%. The inhibition result in test [2], in test [4] and in test [7] was “inactive” throughout. The Imax in test [3] was found to be 41%. Moreover, in test [5], it took 4.8 µM to reach half-maximal inhibition (IC50).
For the molecule `COc1ccc(CN(C(=O)CCl)C(C(=O)NC2CCCCCC2)c2ccc(OC)cc2)cc1` (stereo not given), in test [1], the percent protein-compound adduct formation was 37%. The inhibition entry in test [2], in test [4] and in test [7] was “inactive” each time. Also, the Imax in test [3] is 45%. For the same molecule, in test [5], it took 5.5 µM to reach half-maximal inhibition (IC50).
As for `Cc1ccc(S(=O)(=O)N2CCN(C(=O)CCl)CC2)cc1C`, the percent protein-compound adduct formation in test [1] was determined as 38%. The Imax in test [3] was 48%. Further, the inhibition result in test [4] and in test [7] was “inactive” each time. This molecule also registered an IC50 in test [5] of 22.8 µM.
For the molecule `COc1ccc(C2=NN(C(=O)CCl)C(c3cccc(OC)c3OC)C2)cc1` (stereo not given), the percent protein-compound adduct formation in test [1] stood at 42%. Besides, the inhibition entry in test [2], in test [4] and in test [7] was “inactive” in each case. In addition, the Imax in test [3] amounted to 39%. This molecule registered an IC50 in test [5] of 1.1 µM.
In the case of `Cc1ccc(C2CC(c3cccs3)=NN2C(=O)CCl)cc1` (stereo not given), the percent protein-compound adduct formation in test [1] is 27%. The inhibition entry in test [2], in test [4] and in test [7] was “inactive” throughout. The Imax in test [3] was 41%. The molecule further had an IC50 in test [5] of 3.8 µM.
As for `Cc1ccc(S(=O)(=O)N2CCN(C(=O)CCl)C2c2ccccc2)cc1` (stereo not given), in test [1], the percent protein-compound adduct formation was 52%. The Imax in test [3] worked out at 50%. Further, the inhibition entry in test [4] and in test [7] was “inactive” throughout. The molecule also had an IC50 in test [5] of under 1 µM. In addition, the percent second protein-compound adduct in test [8] came out at 23%.
Consider `O=C(CCl)N1CCN(S(=O)(=O)/C=C/c2ccccc2)CC1`, for which, in test [1], the percent protein-compound adduct formation was 73%. The Imax in test [3] was 49%. Besides, the inhibition result in test [4] and in test [7] was “inactive” each time. In test [5], it took 4.9 µM to reach half-maximal inhibition (IC50).
For `O=C(CCl)N1N=C(c2ccccc2)CC1c1ccccc1` (stereo not given), the percent protein-compound adduct formation in test [1] stood at 38%. Moreover, the inhibition entry in test [2], in test [4] and in test [7] was “inactive” each time. The Imax in test [3] came to 52%. Half-maximal inhibition in test [5] (IC50) required 5.9 µM. Further, in test [8], the percent second protein-compound adduct turned out to be 21%.
`O=C(CCl)N1N=C(c2ccc(Br)cc2)CC1c1ccc(F)cc1` (stereo not given): in test [1], the percent protein-compound adduct formation worked out at 27%. In addition, the inhibition result in test [2], in test [4] and in test [7] was “inactive” in each case. Moreover, in test [3], the Imax stood at 41%. The molecule also yielded an IC50 in test [5] of 1.5 µM.
With `Cc1ccc2c(c1)c1c3n2CCN(C(=O)CCl)C3CCC1` (stereo not given), the percent protein-compound adduct formation in test [1] was 29%; in test [6], 30%. For the same molecule, in test [3], the Imax is 50%. Moreover, the inhibition result in test [4] and in test [7] was “inactive” each time. The IC50 in test [5] came to 2 µM. In addition, in test [8], the percent second protein-compound adduct amounted to 30%.
In the case of `O=C(CCl)N1N=C(c2ccc(Cl)cc2)CC1c1ccco1` (stereo not given), the percent protein-compound adduct formation in test [1] worked out at 64%. Besides, the inhibition entry in test [2], in test [4] and in test [7] was “inactive” in each case. Moreover, in test [3], the Imax is 62%. Further, the midpoint of inhibition in test [5], the IC50, lay at 6 µM. Further, the percent second protein-compound adduct in test [8] is 18%.
`O=C(CCl)N1N=C2/C(=C/c3ccco3)CCCC2C1c1ccco1` (stereo not given): in test [1], the percent protein-compound adduct formation amounted to 32%. Besides, the inhibition result in test [2], in test [4] and in test [7] was “inactive” each time. Besides, in test [3], the Imax is 67%. This molecule showed an IC50 in test [5] of 7.8 µM. Also, the percent second protein-compound adduct in test [8] turned out to be 10%.

Values taken from ChEMBL document CHEMBL5329172, “Chloroacetamide fragment library screening identifies new scaffolds for covalent inhibition of the TEAD·YAP1 interaction” (RSC Med Chem, 2023).
